Test results from article PMC5094435 (Saudi Pharmaceutical Journal : SPJ, 2015).
In brackets after ≈: the same amount, converted by molar mass. Several values for one entry are separate records, joined by “and”; a condition that tells them apart may be missing. Equal entries are not always repeated.

Columns and labels:
mucosal damage = test: Acute ulcerogenic activity; assay type: in vivo, Albino rats; conditions: rats, mean ± SEM
In short: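 Conducted in Albino rats (160–200 g, housed six per cage, acclimatised 48 h) following Cioli et al. Gastric mucosal damage was scored at the end of the study. Ulcerogenic potential (severity index) came from comparing the mean score of each treated group with that of the control rats.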

[1] = tested on: tail immersion (hot water 55 °C); test: Central analgesic activity, tail immersion method; assay type: in vivo, Swiss albino mice; conditions: mice, mean ± SEM; for Central analgesic activity [tail immersion (reaction time in min)] 1 h: 1 h after the dosing; for Central analgesic activity [tail immersion (reaction time in min)] 2 h: 2 h after the dosing
In short: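 Used the same mice from the writhing test after a washout period. Each mouse was held in a restrainer and the protruding tail (up to 5 cm) was dipped in 55 °C water. Withdrawal time was recorded as reaction time at 1 h and 2 h post-dose. Data are mean ± SEM, analysed by ANOVA followed by Dunnett's t test.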

[2] = tested on: Staphylococcus aureus (MTCC 96); test: Antibacterial activity; assay type: cell-based; conditions: MTCC96, read-out: MIC, S. aureus
In short: (§1)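 Screened by a standard method against S. aureus MTCC 96, B. subtilis MTCC 121, E. coli MTCC 1652 and P. aeruginosa MTCC 741. Ciprofloxacin was the reference antibiotic. Only compounds active at 100 μg/mL went on to MIC determination.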

[3] = tested on: Escherichia coli (MTCC 1652); test: Antibacterial activity; assay type: cell-based; conditions: for MIC: Escherichia coli, MTCC1652, read-out: MIC, E. coli
In short: as §1

[4] = tested on: Bacillus subtilis (MTCC 121); test: Antibacterial activity; assay type: cell-based; conditions: MTCC121, read-out: MIC, B. subtilis
In short: as §1

Aspergillus niger = test: Antifungal activity; assay type: cell-based; conditions: read-out: MIC, A. niger
In short: (§2)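 Run by the poison food technique against Aspergillus niger and Aspergillus flavus. Fluconazole was the reference drug.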

Aspergillus flavus = test: Antifungal activity; assay type: cell-based; conditions: read-out: MIC, A. flavus
In short: as §2

[5] = tested on: Pseudomonas aeruginosa (MTCC 741); test: Antibacterial activity; assay type: cell-based; conditions: for MIC: Pseudomonas aeruginosa, MTCC741, read-out: MIC, P. aeruginosa
In short: as §1

[6] = tested on: carrageenan induced edema; test: Anti-inflammatory activity, carrageenan induced rat paw edema; assay type: in vivo, Wistar rats; conditions: inhibition of edema, rats
In short: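 Used the Winter et al. paw oedema method in Wistar rats of either sex (160–200 g), housed six per cage and acclimatised 48 h. Percent inhibition of oedema was calculated at 1, 2, 3 and 4 h. Diclofenac served as the standard drug.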

[7] = tested on: acetic acid induced writhing; test: Peripheral analgesic activity, acetic acid induced writhing method; assay type: in vivo, Swiss Albino mice; conditions: mice; for Peripheral analgesic activity (writhing test) No. of writhing: mean ± SEM; for Peripheral analgesic activity (writhing test) % Protection: vs control group
In short: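 Writhing was induced with aqueous acetic acid in Swiss albino mice (20–30 g) of either sex, six per group. % Protection = (Wc − Wt)/Wc × 100, where Wc and Wt are the mean writhing counts of the control and test groups.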

Row | SMILES | Ulcerogenic activity (severity index) (mucosal damage) | Central analgesic activity [tail immersion (reaction time in min)] 1 h [1] | Central analgesic activity [tail immersion (reaction time in min)] 2 h [1] | MIC [2] | MIC [3] | MIC [4] | MIC (Aspergillus niger) | MIC (Aspergillus flavus) | MIC [5] | % Inhibition ± SEM After 1 h [6] | % Inhibition ± SEM After 2 h [6] | % Inhibition ± SEM After 3 h [6] | Peripheral analgesic activity (writhing test) No. of writhing [7] | Peripheral analgesic activity (writhing test) % Protection [7] | MIC, E. coli ([3]; E. coli (MTCC 1652)) | MIC, P. aeruginosa ([5]; P. aeruginosa (MTCC 741)) | % Inhibition ± SEM After 4 h [6]
1 | O=C1OC(c2ccc3ccccc3c2)=CC1=Cc1cc2cc(Cl)ccc2nc1Cl [Compound 5b, 3-[(2,6-Dichloroquinolin-3-yl)methylene]-5-(naphthalene-2-yl)furan-2(3H)-one] | 0.33 ± 0.35^∗ | 3.2 ± 0.2^∗ min | 4.4 ± 0.5 min | 12.5 µg/mL (≈ 29.9 µM) | 25 µg/mL (≈ 59.8 µM) | 12.5 µg/mL (≈ 29.9 µM) | 25 µg/mL (≈ 59.8 µM) | 50 µg/mL (≈ 120 µM) | 50 µg/mL (≈ 120 µM) | 74 ± 0.18^∗∗ % | 67 ± 0.06^∗∗ % | 39 ± 0.29% | 26.2 ± 4.1 | 37.61% | – | – | –
2 | O=C1OC(c2ccc3ccccc3c2)=CC1=Cc1cc2cc([N+](=O)[O-])ccc2nc1Cl [Compound 5d, 3-[(2-Chloro-6-nitroquinolin-3-yl)methylene]-5-(naphthalene-2-yl)furan-2(3H)-one] | – | 4.4 min and 4.4 ± 0.6^∗∗ min | 6.5 min and 6.5 ± 0.2 ^∗ min | 12.5 µg/mL (≈ 29.1 µM) | 12.5 µg/mL (≈ 29.1 µM) | 25 µg/mL (≈ 58.3 µM) | 25 µg/mL (≈ 58.3 µM) | 25 µg/mL (≈ 58.3 µM) | 25 µg/mL (≈ 58.3 µM) | 79 ± 0.12^∗∗ % | 61 ± 0.15^∗∗ % | 56 ± 0.25^∗ % | 6.0 ± 2.2^∗∗ | – | – | – | –
3 | O=C1OC(c2ccc(-c3ccccc3)cc2)=CC1=Cc1cc2cc([N+](=O)[O-])ccc2nc1Cl [Compound 5h, 3-[(2-Chloro-6-nitroquinolin-3-yl)methylene]-5-(biphenyl-4-yl)furan-2(3H)-one] | 0.40 ± 0.36 | 4.3 min and 4.3 ± 0.4^∗∗ min | 6.2 min and 6.2 ± 1.5^∗ min | 25 µg/mL (≈ 55 µM) | 50 µg/mL (≈ 110 µM) | > 100 µg/mL | 25 µg/mL (≈ 55 µM) | 25 µg/mL (≈ 55 µM) | > 100 µg/mL | 73 ± 0.08^∗∗ % | 58 ± 0.15^∗∗ % | 50 ± 0.13% | 7.6 ± 2.3^∗∗ | – | – | – | –
4 | O=C1NC(c2ccc3ccccc3c2)=CC1=Cc1cc2cc(Cl)ccc2nc1Cl [Compound 6b, 3-[(2,6-Dichloroquinolin-3-yl)methylene]-5-(naphthalene-2-yl)-1H-pyrrol-2(3H)-one] | 0.43 ± 0.33 | 1.8 ± 0.2 min | 4.2 ± 0.6 min | 6.25 µg/mL (≈ 15 µM) | 50 µg/mL (≈ 120 µM) | 6.25 µg/mL (≈ 15 µM) | 12.5 µg/mL (≈ 30 µM) | 12.5 µg/mL (≈ 30 µM) | 50 µg/mL (≈ 120 µM) | 62 ± 0.09^∗ % | 66 ± 0.18^∗∗ % | 53 ± 0.17% | 13.8 ± 4.4^∗ | 67.14% | – | – | –
5 | O=C1C(=Cc2cc3cc(Cl)ccc3nc2Cl)C=C(c2ccc3ccccc3c2)N1Cc1ccccc1 [Compound 7b, 1-Benzyl-3-[(2,6-dichloroquinolin-3-yl)methylene]-5-(naphthalene-2-yl)-1H-pyrrol-2(3H)-one] | 0.36 ± 0.35^∗ | 2.4 ± 0.3 min | 3.4 ± 0.2 min | 25 µg/mL (≈ 49.3 µM) | 12.5 µg/mL (≈ 24.6 µM) | 25 µg/mL (≈ 49.3 µM) | 50 µg/mL (≈ 98.5 µM) | 25 µg/mL (≈ 49.3 µM) | > 100 µg/mL | 84 ± 0.06^∗∗ % | 74 ± 0.21^∗∗ % | 70 ± 0.23^∗ % | 25.4 ± 4.8 | 39.52% | – | – | –
6 | O=C1C(=Cc2cc3cc([N+](=O)[O-])ccc3nc2Cl)C=C(c2ccc3ccccc3c2)N1Cc1ccccc1 [Compound 7d, 1-Benzyl-3-[(2-chloro-6-nitroquinolin-3-yl)methylene]-5-(naphthalene-2-yl)-1H-pyrrol-2(3H)-one] | 0.40 ± 0.32 | 3.2 ± 0.4^∗ min | 5.4 ± 1.9 min | 25 µg/mL (≈ 48.3 µM) | 25 µg/mL (≈ 48.3 µM) | 25 µg/mL (≈ 48.3 µM) | 25 µg/mL (≈ 48.3 µM) | 50 µg/mL (≈ 96.5 µM) | > 100 µg/mL | 83 ± 0.06^∗∗ % | 73 ± 0.15^∗∗ % | 66 ± 0.26% | 21.0 ± 10.0^∗ | 50% | – | – | –
7 | O=C1C(=Cc2cc3cc(Cl)ccc3nc2Cl)C=C(c2ccc(-c3ccccc3)cc2)N1Cc1ccccc1 [Compound 7f, 1-Benzyl-3-[(2,6-dichloroquinolin-3-yl)methylene]-5-(biphenyl-4-yl)-1H-pyrrol-2(3H)-one] | 0.53 ± 0.12 | 3.2 ± 0.2^∗ min | 6.2 min and 6.2 ± 1.5^∗ min | 12.5 µg/mL (≈ 23.4 µM) | 25 µg/mL (≈ 46.9 µM) | 12.5 µg/mL (≈ 23.4 µM) | 25 µg/mL (≈ 46.9 µM) | 50 µg/mL (≈ 93.7 µM) | 50 µg/mL (≈ 93.7 µM) | 84 ± 0.12% | 74 ± 0.19^∗∗ % | 63 ± 0.14^∗ % | 12.8 ± 3.8^∗∗ | – | – | – | –
8 | Cc1ccc2nc(Cl)c(C=C3C=C(c4ccc(-c5ccccc5)cc4)N(Cc4ccccc4)C3=O)cc2c1 [Compound 7g, 1-Benzyl-3-[(2-chloro-6-methylquinolin-3-yl)methylene]-5-(biphenyl-4-yl)-1H-pyrrol-2(3H)-one] | – | – | – | 25 µg/mL (≈ 48.7 µM) | > 100 µg/mL | 50 µg/mL (≈ 97.5 µM) | 25 µg/mL (≈ 48.7 µM) | 50 µg/mL (≈ 97.5 µM) | > 100 µg/mL | 69 ± 0.03^∗∗ % | 54 ± 0.14^∗∗ % | 30 ± 0.20% | – | – | did not show any inhibition | did not show any inhibition | 40 ± 0.16%
9 | O=C1C(=Cc2cc3cc([N+](=O)[O-])ccc3nc2Cl)C=C(c2ccc(-c3ccccc3)cc2)N1Cc1ccccc1 [Compound 7h, 1-Benzyl-3-[(2-chloro-6-nitroquinolin-3-yl)methylene]-5-(biphenyl-4-yl)-1H-pyrrol-2(3H)-one] | – | 5.5 min and 5.5 ± 0.3^∗∗ min | 6.4 min and 6.4 ± 0.3^∗ min | 25 µg/mL (≈ 46 µM) | 50 µg/mL (≈ 91.9 µM) | > 100 µg/mL | 50 µg/mL (≈ 91.9 µM) | > 100 µg/mL | 50 µg/mL (≈ 91.9 µM) | 36 ± 0.13% | 65 ± 0.24^∗∗ % | 58 ± 0.34^∗ % | 10.4 ± 3.7^∗∗ | – | – | – | –
10 | O=C(O)Cc1ccccc1Nc1c(Cl)cccc1Cl [Diclofenac, diclofenac, reference compound] | 0.86 ± 0.28 | 8.2 ± 0.2^∗∗ min | 8.8 ± 0.2^∗∗ min | – | – | – | – | – | – | – | – | – | 4.2 ± 1.0^∗∗ | 90% | – | – | 92%
